Results of several laboratories.
Target: Protein kinase C theta type (PRKCQ, Homo sapiens, UniProt Q04759)

COc1ncc2cc3ccccc3nc2c1C#N — remaining binding (cell-free assay; competition with immobilised ligand; 5 µM): 94%
CCN1CCN(Cc2ccc(C(=O)Nc3ccc(C)c(Oc4ccc5c(c4)CC(=O)N5)c3)cc2C(F)(F)F)CC1 — remaining binding (binding; competition with immobilised ligand; 1 µM): 100%
O=C(c1ccc(Nc2ncc(Cl)c(-c3ccc(Cl)s3)n2)cc1)N1CCC(N2CCCC2)CC1 — remaining binding (binding; competition with immobilised ligand; 1 µM): 60%
CN(c1ccnc(CNc2nc(Nc3ccc4c(c3)CC(=O)N4)ncc2C(F)(F)F)n1)S(C)(=O)=O — remaining binding (cell-free assay; competition with immobilised ligand; 1 µM): 55%
COc1ccnn2ncc(-c3ccnc(N(C)C)n3)c12 — remaining binding (binding; 1 µM): 81%
FC(F)(F)Oc1cccc(-c2cnc3ccc(-c4ccncc4)nn23)c1 — remaining binding (cell-free assay; competition with immobilised ligand; 5 µM): 85%
C[C@@H]1CCN(c2nccc(-c3cnn4ncccc34)n2)C1 — remaining binding (binding; 1 µM): 67%
COc1ccc2c(c1)O[C@@H](c1ccc(OC)c(OC)c1)C[C@H]2NC(=O)C1(c2ccc3c(c2)OC(F)(F)O3)CC1 — remaining binding (cell-free assay; competition with immobilised ligand; 1 µM): 98%
c1cnn2ncc(-c3ccnc(N4CCC45COC5)n3)c2c1 — remaining binding (binding; 1 µM): 86%
COc1cnc(Nc2cccc(S(N)(=O)=O)c2)nc1N1CCN(c2ccccc2)C(=O)C1 — remaining binding (binding; competition with immobilised ligand; 1 µM): 100%
Nc1ncc2c(n1)-c1c([nH]c3ccc(C#CC4CC4)cc13)CCCC2 — remaining binding (binding; competition with immobilised ligand; 1 µM): 98%
CN(C)c1ncc(F)c(-c2cnn3ncccc23)n1 — remaining binding (binding; 1 µM): 100%
Cc1c(NC(=O)c2cc(C(N)=O)nc3cc(F)ccc23)c(C(F)(F)F)nn1Cc1ccc(C#N)cc1 — remaining binding (cell-free assay; competition with immobilised ligand; 1 µM): 80%
CNC(=O)[C@@H]1CC[C@@H](n2c(-c3ccc4cnccc4c3)nc3ccc(C(=O)NCc4cccc(C(N)=O)c4)cc32)C1 — remaining binding (binding; competition with immobilised ligand; 1 µM): 63%
N[C@@H]1CCN(c2nccc(-c3cnn4ncccc34)n2)C1 — remaining binding (binding; 1 µM): 100%
C[C@@H]1CN(c2cc(-c3nn(C)c4ccc(OC5(C)CC5)cc34)ncn2)C[C@H](C)O1 — remaining binding (cell-free assay; competition with immobilised ligand; 1 µM): 91%
O=C(NCC1CCOCC1)c1n[nH]cc1NC(=O)c1c(F)cccc1F — remaining binding (binding; competition with immobilised ligand; 1 µM): 100%
Cc1cc(NC(=O)c2cccc(S(F)(F)(F)(F)F)c2)cc(-n2ccn3nc(-c4cccnc4)cc23)c1 — remaining binding (cell-free assay; competition with immobilised ligand; 1 µM): 60.3%
O=C(NCCCN1CCOCC1)c1ccc(Nc2nccc(-c3cc4ccccc4s3)n2)cc1 — remaining binding (binding; competition with immobilised ligand; 1 µM): 100%
CN(c1nccc(-c2cnn3ncccc23)n1)C1CC1 — remaining binding (binding; 1 µM): 100%
CS(=O)(=O)N1CCCC(NC(=O)[C@H](CCC2CCCCC2)NC(=O)c2ccc(CNC(=O)c3cnc4ccccn34)cc2)C1 (stereo partly shown) — remaining binding (cell-free assay; competition with immobilised ligand; 0.1 µM): 97%
O=C(NCCCN1CCOCC1)c1ccc(Nc2ncc(Cl)c(-c3ccc(Cl)s3)n2)cc1 — remaining binding (binding; competition with immobilised ligand; 1 µM): 100%
